Assay results taken from ChEMBL document CHEMBL5661979, “Pharmacological inhibition of BMK1 suppresses tumor growth through promyelocytic leukemia protein” (Cancer Cell, 2010).

Experiments:
[1] = biological target: DNA-dependent protein kinase catalytic subunit (Homo sapiens, UniProt P78527); test: Inhibition of PRKDC in human HeLa cells lysate at 2 uM pre incubated for 15 mins followed by ATP acyl phosphate probe addition and measured after 10 mins by LC-MS/MS analysis relative to control; format: subcellular; conditions: time 25.0 min
[2] = biological target: Serine/threonine-protein kinase greatwall (Homo sapiens, UniProt Q96GX5); test: Inhibition of MASTL in human HeLa cells lysate pre incubated for 15 mins followed by ATP acyl phosphate probe addition and measured after 10 mins by LC-MS/MS analysis; format: subcellular
[3] = biological target: Protein kinase C theta type (Homo sapiens, UniProt Q04759); test: Inhibition of PKCtheta in human HeLa cells lysate at 50 uM pre incubated for 15 mins followed by ATP acyl phosphate probe addition and measured after 10 mins by LC-MS/MS analysis relative to control; format: subcellular; conditions: time 25.0 min
[4] = biological target: Serine/threonine-protein kinase Chk2 (Homo sapiens, UniProt O96017); test: Inhibition of CHK2 in human HeLa cells lysate at 10 uM pre incubated for 15 mins followed by ADP acyl phosphate probe addition and measured after 10 mins by LC-MS/MS analysis relative to control; format: subcellular; conditions: time 25.0 min
[5] = biological target: Cyclin-dependent kinase 11B (Homo sapiens, UniProt P21127); test: Inhibition of PITSLRE in human HeLa cells lysate at 50 uM pre incubated for 15 mins followed by ATP acyl phosphate probe addition and measured after 10 mins by LC-MS/MS analysis relative to control; format: subcellular; conditions: time 25.0 min
[6] = biological target: Calcium/calmodulin-dependent protein kinase type II subunit gamma (Homo sapiens, UniProt Q13555); test: Inhibition of CAMK2g in human HeLa cells lysate at 10 uM pre incubated for 15 mins followed by ATP acyl phosphate probe addition and measured after 10 mins by LC-MS/MS analysis relative to control; format: subcellular; conditions: time 25.0 min
Summary of the method: (§1)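 KiNativ-type profiling in HeLa lysate (5 mg/mL total protein). Lysate preincubated 15 min with inhibitor at 50, 10, 2, 0.8 or 0 μM, then ATP or ADP acylphosphate probe added (5 μM final) for 10 min. Reaction stopped with urea and analysed by targeted MS, using up to four fragment ions per kinase peptide-probe conjugate. % inhibition calculated against untreated lysate. Duplicate reactions.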

[7] = biological target: Serine/threonine-protein kinase 3/4 (Homo sapiens, UniProt Q13043+Q13188); test: Inhibition of MST1/2 in human HeLa cells lysate pre incubated for 15 mins followed by ATP acyl phosphate probe addition and measured after 10 mins by LC-MS/MS analysis; format: subcellular
[8] = biological target: Ribosomal protein S6 kinase alpha-1 (Homo sapiens, UniProt Q15418); test: Inhibition of RSK1 domain 2 in human HeLa cells lysate at 10 uM pre incubated for 15 mins followed by ATP acyl phosphate probe addition and measured after 10 mins by LC-MS/MS analysis relative to control; format: subcellular; conditions: time 25.0 min
[9] = biological target: Mitogen-activated protein kinase 3 (Homo sapiens, UniProt P27361); test: Inhibition of ERK1 in human HeLa cells lysate at 10 uM pre incubated for 15 mins followed by ADP acyl phosphate probe addition and measured after 10 mins by LC-MS/MS analysis relative to control; format: subcellular; conditions: time 25.0 min
eIF-2-alpha kinase GCN2 = eIF-2-alpha kinase GCN2 (Homo sapiens, UniProt Q9P2K8); test: Inhibition of GCN2 in human HeLa cells lysate at 10 uM pre incubated for 15 mins followed by ATP acyl phosphate probe addition and measured after 10 mins by LC-MS/MS analysis relative to control; format: subcellular; conditions: time 25.0 min
[10] = Inhibition of SRPK1/2 in human HeLa cells lysate pre incubated for 15 mins followed by ADP acyl phosphate probe addition and measured after 10 mins by LC-MS/MS analysis; format: subcellular
[11] = biological target: Calcium/calmodulin-dependent protein kinase type II subunit delta (Homo sapiens, UniProt Q13557); test: Inhibition of CAMK2d in human HeLa cells lysate at 50 uM pre incubated for 15 mins followed by ATP acyl phosphate probe addition and measured after 10 mins by LC-MS/MS analysis relative to control; format: subcellular; conditions: time 25.0 min; summary of the method: as §1
[12] = Toxicity in C57Bl/6 mouse assessed as effect on glucose level at 50 mg/kg, ip for 14 days (reference value: 181 mg/dl); format: organism-based; conditions: in vivo, 336 h, time 14 day
[13] = biological target: MAP/microtubule affinity-regulating kinase 3 (Homo sapiens, UniProt P27448); test: Inhibition of MARK3 in human HeLa cells lysate pre incubated for 15 mins followed by ADP acyl phosphate probe addition and measured after 10 mins by LC-MS/MS analysis; format: subcellular
[14] = biological target: Serine/threonine-protein kinase PLK1 (Homo sapiens, UniProt P53350); test: Inhibition of PLK1 in human HeLa cells lysate pre incubated for 15 mins followed by ADP acyl phosphate probe addition and measured after 10 mins by LC-MS/MS analysis; format: subcellular
[15] = biological target: Mitogen-activated protein kinase 1 (Homo sapiens, UniProt P28482); test: Inhibition of ERK2 in human HeLa cells lysate pre incubated for 15 mins followed by ATP acyl phosphate probe addition and measured after 10 mins by LC-MS/MS analysis; format: subcellular
[16] = biological target: Serine/threonine-protein kinase 24 (Homo sapiens, UniProt Q9Y6E0); test: Inhibition of MST3 in human HeLa cells lysate at 50 uM pre incubated for 15 mins followed by ATP acyl phosphate probe addition and measured after 10 mins by LC-MS/MS analysis relative to control; format: subcellular; conditions: time 25.0 min
[17] = biological target: T1, Dual specificity mitogen-activated protein kinase kinase 4 (Homo sapiens) (UniProt P45985); test: Inhibition of MAP2K4 in human HeLa cells lysate at 10 uM pre incubated for 15 mins followed by ATP acyl phosphate probe addition and measured after 10 mins by LC-MS/MS analysis relative to control; format: subcellular; conditions: time 25.0 min
T1 sequence (whole entry): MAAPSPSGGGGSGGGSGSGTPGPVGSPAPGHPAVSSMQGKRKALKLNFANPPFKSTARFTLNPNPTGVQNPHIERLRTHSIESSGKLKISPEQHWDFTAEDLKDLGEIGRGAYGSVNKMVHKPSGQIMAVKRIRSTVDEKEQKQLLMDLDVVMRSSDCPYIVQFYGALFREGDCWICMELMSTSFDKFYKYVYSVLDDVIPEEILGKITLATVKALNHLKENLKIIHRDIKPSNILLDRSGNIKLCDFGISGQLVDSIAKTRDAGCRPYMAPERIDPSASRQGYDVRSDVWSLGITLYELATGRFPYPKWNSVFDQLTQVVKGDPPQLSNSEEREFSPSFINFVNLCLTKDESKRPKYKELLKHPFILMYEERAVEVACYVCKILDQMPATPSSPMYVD

Sequence of Serine/threonine-protein kinase PLK1 (P53350 whole entry): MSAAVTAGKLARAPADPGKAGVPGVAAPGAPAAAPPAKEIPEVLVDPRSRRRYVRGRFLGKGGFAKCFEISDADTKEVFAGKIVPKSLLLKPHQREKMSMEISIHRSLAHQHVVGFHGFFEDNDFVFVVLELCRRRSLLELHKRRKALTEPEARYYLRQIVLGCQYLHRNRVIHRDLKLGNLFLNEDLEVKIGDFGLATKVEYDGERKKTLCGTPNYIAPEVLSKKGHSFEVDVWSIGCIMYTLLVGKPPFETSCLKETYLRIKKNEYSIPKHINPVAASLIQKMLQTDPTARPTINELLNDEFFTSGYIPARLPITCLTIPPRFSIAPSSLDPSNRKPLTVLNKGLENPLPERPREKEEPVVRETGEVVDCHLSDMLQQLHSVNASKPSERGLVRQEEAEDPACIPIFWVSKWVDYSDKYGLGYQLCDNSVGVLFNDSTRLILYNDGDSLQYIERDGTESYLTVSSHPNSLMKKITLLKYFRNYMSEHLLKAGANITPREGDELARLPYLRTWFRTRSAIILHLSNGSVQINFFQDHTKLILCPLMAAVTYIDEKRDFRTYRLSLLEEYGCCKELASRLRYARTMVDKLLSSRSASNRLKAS
Sequence of MAP/microtubule affinity-regulating kinase 3 (P27448 whole entry): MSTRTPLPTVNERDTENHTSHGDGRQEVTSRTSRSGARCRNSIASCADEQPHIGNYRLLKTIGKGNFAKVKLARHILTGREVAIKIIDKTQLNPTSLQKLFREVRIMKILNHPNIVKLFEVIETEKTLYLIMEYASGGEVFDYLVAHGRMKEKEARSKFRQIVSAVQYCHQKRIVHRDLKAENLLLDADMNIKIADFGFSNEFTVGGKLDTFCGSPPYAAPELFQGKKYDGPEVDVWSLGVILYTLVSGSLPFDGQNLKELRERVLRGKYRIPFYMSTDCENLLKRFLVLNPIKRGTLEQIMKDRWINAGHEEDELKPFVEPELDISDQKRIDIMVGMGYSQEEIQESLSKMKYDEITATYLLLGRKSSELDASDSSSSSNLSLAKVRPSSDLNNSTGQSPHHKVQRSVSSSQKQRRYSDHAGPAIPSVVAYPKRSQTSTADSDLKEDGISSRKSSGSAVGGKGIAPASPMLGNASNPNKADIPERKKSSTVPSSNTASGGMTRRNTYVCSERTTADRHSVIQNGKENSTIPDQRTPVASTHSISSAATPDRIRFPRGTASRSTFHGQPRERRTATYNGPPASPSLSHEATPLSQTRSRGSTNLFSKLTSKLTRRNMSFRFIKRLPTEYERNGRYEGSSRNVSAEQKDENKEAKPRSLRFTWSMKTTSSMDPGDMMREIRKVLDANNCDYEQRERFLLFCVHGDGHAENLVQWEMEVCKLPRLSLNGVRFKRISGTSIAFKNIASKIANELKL
Sequence of Serine/threonine-protein kinase Chk2 (O96017 whole entry): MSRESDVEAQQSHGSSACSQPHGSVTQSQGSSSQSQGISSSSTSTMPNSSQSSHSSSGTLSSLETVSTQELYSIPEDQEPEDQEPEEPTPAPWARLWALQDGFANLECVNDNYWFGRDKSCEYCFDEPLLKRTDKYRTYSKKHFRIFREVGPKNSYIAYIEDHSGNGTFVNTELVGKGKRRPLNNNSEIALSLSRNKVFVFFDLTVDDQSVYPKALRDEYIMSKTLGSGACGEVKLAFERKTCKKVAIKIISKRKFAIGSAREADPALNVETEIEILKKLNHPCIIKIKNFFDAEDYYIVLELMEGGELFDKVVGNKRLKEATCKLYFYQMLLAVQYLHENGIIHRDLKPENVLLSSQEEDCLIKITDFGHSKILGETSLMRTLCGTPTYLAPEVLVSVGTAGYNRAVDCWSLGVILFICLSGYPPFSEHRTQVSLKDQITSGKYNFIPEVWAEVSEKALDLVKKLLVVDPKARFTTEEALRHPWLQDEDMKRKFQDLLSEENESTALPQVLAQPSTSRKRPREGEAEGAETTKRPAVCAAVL
Sequence of Calcium/calmodulin-dependent protein kinase type II subunit gamma (Q13555 whole entry, the tested form may be a part): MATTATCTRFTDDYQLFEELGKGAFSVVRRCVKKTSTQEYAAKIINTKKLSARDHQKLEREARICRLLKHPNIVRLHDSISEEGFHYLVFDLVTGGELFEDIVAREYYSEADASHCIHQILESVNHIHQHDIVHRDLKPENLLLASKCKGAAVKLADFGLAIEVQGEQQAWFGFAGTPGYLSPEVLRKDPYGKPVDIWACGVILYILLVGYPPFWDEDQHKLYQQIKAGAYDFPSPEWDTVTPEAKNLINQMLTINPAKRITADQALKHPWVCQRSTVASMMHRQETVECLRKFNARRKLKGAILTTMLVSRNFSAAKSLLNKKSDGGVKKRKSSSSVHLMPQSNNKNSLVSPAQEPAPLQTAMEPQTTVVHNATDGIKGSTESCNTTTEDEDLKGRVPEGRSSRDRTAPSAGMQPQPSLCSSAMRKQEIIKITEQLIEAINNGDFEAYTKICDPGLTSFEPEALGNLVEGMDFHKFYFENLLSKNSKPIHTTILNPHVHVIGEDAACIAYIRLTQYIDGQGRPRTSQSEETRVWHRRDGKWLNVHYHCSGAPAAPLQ
Sequence of Calcium/calmodulin-dependent protein kinase type II subunit delta (Q13557 whole entry): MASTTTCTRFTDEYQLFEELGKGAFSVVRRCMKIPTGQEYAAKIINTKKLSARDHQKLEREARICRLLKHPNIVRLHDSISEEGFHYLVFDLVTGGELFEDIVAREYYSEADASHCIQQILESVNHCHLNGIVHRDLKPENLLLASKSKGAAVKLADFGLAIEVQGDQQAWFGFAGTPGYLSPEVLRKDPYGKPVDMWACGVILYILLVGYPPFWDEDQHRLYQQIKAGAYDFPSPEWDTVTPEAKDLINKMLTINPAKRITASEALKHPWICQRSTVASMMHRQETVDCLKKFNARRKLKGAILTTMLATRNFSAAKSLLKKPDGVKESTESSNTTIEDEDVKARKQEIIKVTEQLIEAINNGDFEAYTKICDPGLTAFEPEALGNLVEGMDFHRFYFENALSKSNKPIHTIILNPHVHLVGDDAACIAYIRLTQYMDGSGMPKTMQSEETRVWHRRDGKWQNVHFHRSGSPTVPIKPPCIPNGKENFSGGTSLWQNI
Sequence of eIF-2-alpha kinase GCN2 (Q9P2K8 whole entry): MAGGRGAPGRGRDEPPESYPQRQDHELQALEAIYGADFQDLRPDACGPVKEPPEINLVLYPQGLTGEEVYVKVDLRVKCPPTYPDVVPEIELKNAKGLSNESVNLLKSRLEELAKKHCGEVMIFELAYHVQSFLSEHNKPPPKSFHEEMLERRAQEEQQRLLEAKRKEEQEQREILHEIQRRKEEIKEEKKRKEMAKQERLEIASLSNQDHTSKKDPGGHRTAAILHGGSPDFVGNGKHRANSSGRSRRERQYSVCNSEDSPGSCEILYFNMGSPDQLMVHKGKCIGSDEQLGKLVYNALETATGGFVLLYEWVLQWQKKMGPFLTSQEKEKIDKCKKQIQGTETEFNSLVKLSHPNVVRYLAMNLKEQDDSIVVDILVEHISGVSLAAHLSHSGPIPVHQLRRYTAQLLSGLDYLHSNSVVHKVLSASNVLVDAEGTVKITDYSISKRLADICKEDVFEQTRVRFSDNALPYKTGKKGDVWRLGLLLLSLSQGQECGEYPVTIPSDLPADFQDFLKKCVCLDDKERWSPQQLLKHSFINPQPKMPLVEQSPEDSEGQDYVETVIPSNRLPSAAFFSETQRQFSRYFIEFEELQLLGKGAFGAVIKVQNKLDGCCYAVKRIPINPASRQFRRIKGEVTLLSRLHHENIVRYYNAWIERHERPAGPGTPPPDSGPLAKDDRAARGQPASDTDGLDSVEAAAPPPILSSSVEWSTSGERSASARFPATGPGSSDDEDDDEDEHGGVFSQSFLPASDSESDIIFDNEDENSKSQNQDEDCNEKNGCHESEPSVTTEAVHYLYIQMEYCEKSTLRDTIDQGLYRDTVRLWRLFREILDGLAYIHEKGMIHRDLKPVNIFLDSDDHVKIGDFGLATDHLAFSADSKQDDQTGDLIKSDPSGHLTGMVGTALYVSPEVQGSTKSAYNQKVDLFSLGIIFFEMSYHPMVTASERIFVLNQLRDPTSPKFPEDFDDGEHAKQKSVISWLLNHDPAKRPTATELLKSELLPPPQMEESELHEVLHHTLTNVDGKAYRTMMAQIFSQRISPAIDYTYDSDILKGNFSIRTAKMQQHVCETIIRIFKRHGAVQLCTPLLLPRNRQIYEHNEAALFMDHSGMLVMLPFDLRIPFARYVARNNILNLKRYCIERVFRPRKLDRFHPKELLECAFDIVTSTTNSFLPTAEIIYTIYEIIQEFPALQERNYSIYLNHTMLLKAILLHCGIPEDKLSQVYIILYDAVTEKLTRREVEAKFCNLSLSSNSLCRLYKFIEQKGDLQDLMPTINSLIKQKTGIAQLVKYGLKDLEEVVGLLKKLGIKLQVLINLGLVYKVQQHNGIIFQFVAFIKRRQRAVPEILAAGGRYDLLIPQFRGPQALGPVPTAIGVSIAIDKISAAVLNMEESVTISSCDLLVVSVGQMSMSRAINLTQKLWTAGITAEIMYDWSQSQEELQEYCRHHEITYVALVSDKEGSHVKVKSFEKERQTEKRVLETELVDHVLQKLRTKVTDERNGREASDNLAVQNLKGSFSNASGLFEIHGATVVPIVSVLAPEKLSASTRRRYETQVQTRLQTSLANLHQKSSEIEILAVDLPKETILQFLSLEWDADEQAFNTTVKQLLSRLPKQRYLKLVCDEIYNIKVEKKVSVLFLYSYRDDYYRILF
Sequence of Serine/threonine-protein kinase 24 (Q9Y6E0 whole entry, looked up): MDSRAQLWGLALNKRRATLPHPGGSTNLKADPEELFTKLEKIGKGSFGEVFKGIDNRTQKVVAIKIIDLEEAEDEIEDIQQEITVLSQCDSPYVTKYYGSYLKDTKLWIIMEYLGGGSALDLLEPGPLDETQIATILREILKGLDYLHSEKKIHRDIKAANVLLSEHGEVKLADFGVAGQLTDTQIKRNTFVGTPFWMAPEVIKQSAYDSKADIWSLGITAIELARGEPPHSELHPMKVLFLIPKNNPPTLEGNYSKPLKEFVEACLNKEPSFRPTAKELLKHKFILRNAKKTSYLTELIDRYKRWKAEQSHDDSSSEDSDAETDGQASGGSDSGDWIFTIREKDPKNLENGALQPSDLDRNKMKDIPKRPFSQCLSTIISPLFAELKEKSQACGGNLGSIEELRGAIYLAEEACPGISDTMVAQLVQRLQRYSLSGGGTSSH

## CCOc1cc(N2CCC(O)CC2)ccc1Nc1ncc2c(n1)N(C)c1ccccc1C(=O)N2C
[1]
  inhibition: 0.6%
[2]
  IC50: > 50 µM
[3]
  inhibition: 1.8%
[4]
  inhibition: 1.1%
[5]
  inhibition: -8.6%
[6]
  inhibition: -8.6%
[7]
  IC50: > 50 µM
[8]
  inhibition: 20.9%
[9]
  inhibition: -3.9%
eIF-2-alpha kinase GCN2
  inhibition: -0.6%
[10]
  IC50: > 50 µM
[11]
  inhibition: 40.8%
[12]
  Activity: 126 mg/dL
[13]
  IC50: > 50 µM
[14]
  IC50: > 50 µM
[15]
  IC50: > 50 µM
[16]
  inhibition: -4.6%
[17]
  inhibition: 3.9%
